# Data as given in ChEMBL document CHEMBL1649137, “Genetic analysis of factors affecting susceptibility of Bacillus subtilis to daptomycin” (2009).
# How the values were obtained:
# Bacillus subtilis [1] = test: Induction of ydjP gene expression in Bacillus subtilis W168 by microarray analysis; assay type: functional
# Outline: (§1)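 W168 grown in Ca2+-supplemented Mueller-Hinton broth at 37°C to OD600 0.4, split, and one half exposed to 1 μg/ml daptomycin for 20 min. Total RNA from three biological replicates; cDNA labeled with Alexa Fluor 555/647 and co-hybridized at 42°C for 16–18 h. Genes with summed intensity <20 or SD > mean were dropped. Fold change is treated/untreated signal, from ≥6 spot measurements.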
# Bacillus subtilis [2] = test: Induction of ywaC gene expression in Bacillus subtilis W168 by microarray analysis; assay type: functional
# Outline: (§2)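 W168 cultures in Mueller-Hinton broth with 50 mg/liter Ca2+, 37°C with shaking, grown to mid-log phase (OD600 0.4) from a 1:1,000 overnight dilution. Split: one half given 1 μg/ml daptomycin for 20 min, the other left untreated. Total RNA from three biological replicates; cDNA labeled with Alexa Fluor 555 or 647 and hybridized 16 to 18 h at 42°C. Induction = treated/untreated signal intensity, duplicate spots on three arrays.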
# Bacillus subtilis [3] = test: Decrease in rpmB gene expression in Bacillus subtilis W168 by microarray analysis; assay type: functional; outline: as §1
# Bacillus subtilis [4] = test: Antibacterial activity against Bacillus subtilis W168 mutant with alteration in membrane composition at 25 degC by liquid growth inhibition assay; assay type: functional
# Outline: (§3)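 Mid-log cells diluted to 5 × 10^5 CFU/ml in Mueller-Hinton broth with 50 mg/liter Ca2+. At least 10 concentrations near the predicted MIC, plus an untreated control, present from the start. Growth followed by OD600. Inhibition: final 24 h OD600 <0.05. MIC is the mode of at least triplicates.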
# Bacillus subtilis [5] = test: Antibacterial activity against liaH and sigW gene-deficient Bacillus subtilis CU1065 mutant by liquid growth inhibition assay; assay type: functional
# Outline: (§4)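 Daptomycin MIC by liquid growth inhibition. Overnight cultures diluted 1:100, grown to mid-log, rediluted to 5 × 10^5 CFU/ml in Mueller-Hinton broth with 50 mg/liter Ca2+. At least 10 concentrations near the predicted MIC, plus a no-drug control, added at start; 200 μl. OD600 read every 20 min for 24 h at 37°C with shaking. Inhibition: 24 h OD600 <0.05. MIC is the mode of at least triplicates.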
# Bacillus subtilis [6] = test: Antibacterial activity against mprF gene-deficient Bacillus subtilis CU1065 mutant by liquid growth inhibition assay; assay type: functional; outline: as §4
# Bacillus subtilis [7] = test: Induction of yhcZ gene expression in Bacillus subtilis W168 by microarray analysis; assay type: functional; outline: as §1
# Bacillus subtilis [8] = test: Decrease in yknU gene expression in Bacillus subtilis W168 by microarray analysis; assay type: functional; outline: as §1
# Bacillus subtilis [9] = test: Antibacterial activity against liaH gene-deficient Bacillus subtilis CU1065 mutant by liquid growth inhibition assay
# Bacillus subtilis [10] = test: Antibacterial activity against psd gene-deficient Bacillus subtilis CU1065 mutant by liquid growth inhibition assay; assay type: functional; outline: as §4
# Bacillus subtilis [11] = test: Antibacterial activity against liaGFSR gene-deficient Bacillus subtilis W168 mutant by liquid growth inhibition assay; assay type: functional; outline: as §4
# Bacillus subtilis [12] = test: Induction of liaR gene expression in Bacillus subtilis W168 by microarray analysis; assay type: functional; outline: as §1
# Bacillus subtilis [13] = test: Antibacterial activity against sigXM and liaIH gene-deficient Bacillus subtilis CU1065 mutant by liquid growth inhibition assay; assay type: functional; outline: as §4
# Bacillus subtilis [14] = test: Decrease in yvkN gene expression in Bacillus subtilis W168 by microarray analysis; assay type: functional; outline: as §1
# Bacillus subtilis [15] = test: Antibacterial activity against sigW gene-deficient Bacillus subtilis CU1065 mutant by liquid growth inhibition assay; assay type: functional; outline: as §4
# Bacillus subtilis [16] = test: Decrease in degR gene expression in Bacillus subtilis W168 by microarray analysis; assay type: functional; outline: as §1
# Bacillus subtilis [17] = test: Decrease in ywdD gene expression in Bacillus subtilis W168 by microarray analysis; assay type: functional; outline: as §1
# Bacillus subtilis [18] = test: Induction of yvrI gene expression in Bacillus subtilis W168 by microarray analysis; assay type: functional; outline: as §2
# Bacillus subtilis [19] = test: Antibacterial activity against liaH and yhcYZ gene-deficient Bacillus subtilis W168 mutant by liquid growth inhibition assay; assay type: functional; outline: as §4
# Bacillus subtilis [20] = test: Antibacterial activity against yhcYZ gene-deficient Bacillus subtilis CU1065 mutant by liquid growth inhibition assay; assay type: functional; outline: as §4
# Bacillus subtilis [21] = test: Decrease in yvzA gene expression in Bacillus subtilis W168 by microarray analysis; assay type: functional; outline: as §1
# Bacillus subtilis [22] = test: Induction of sdpI gene expression in Bacillus subtilis W168 by microarray analysis; assay type: functional; outline: as §1
# Bacillus subtilis [23] = test: Antibacterial activity against sigMWX and pspA gene-deficient Bacillus subtilis CU1065 mutant by liquid growth inhibition assay; assay type: functional; outline: as §4
# Bacillus subtilis [24] = test: Antibacterial activity against Bacillus subtilis CU1066 with depletion in pgsA gene by liquid growth inhibition assay; assay type: functional; conditions: CU1065, in the assay text read “CU1065” for “CU1066”
# Outline: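 Liquid growth inhibition in Mueller-Hinton broth with 50 mg/liter Ca2+. Overnight cultures diluted 1:100, grown to mid-log, rediluted to 5 × 10^5 CFU/ml, then given at least 10 daptomycin concentrations near the predicted MIC plus a drug-free control. OD600 read every 20 min for 24 h at 37°C with shaking. MIC is the mode of at least triplicates of the lowest concentration giving final OD600 <0.05.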
# Bacillus subtilis [25] = test: Induction of murB gene expression in Bacillus subtilis W168 by microarray analysis; assay type: functional; outline: as §1
# Bacillus subtilis [26] = test: Antibacterial activity against sigWM gene-deficient Bacillus subtilis CU1065 double mutant by liquid growth inhibition assay; assay type: functional; outline: as §4
# Bacillus subtilis [27] = test: Antibacterial activity against wild-type Bacillus subtilis; assay type: functional; outline: as §4
# Bacillus subtilis [28] = test: Induction of yoeB gene expression in Bacillus subtilis W168 by microarray analysis; assay type: functional; outline: as §1
# Bacillus subtilis [29] = test: Decrease in ywfB gene expression in Bacillus subtilis W168 by microarray analysis; assay type: functional; outline: as §1
# Bacillus subtilis [30] = test: Antibacterial activity against des gene-deficient Bacillus subtilis W168 mutant by liquid growth inhibition assay; assay type: functional; outline: as §4
# Bacillus subtilis [31] = test: Induction of liaI gene expression in Bacillus subtilis W168 by microarray analysis; assay type: functional; outline: as §1
# Bacillus subtilis [32] = test: Induction of yhcY gene expression in Bacillus subtilis W168 by microarray analysis; assay type: functional; outline: as §1
# Bacillus subtilis [33] = test: Antibacterial activity against Bacillus subtilis CU1065 mutant with mprF gene overexpression by liquid growth inhibition assay; assay type: functional; outline: as §4
# Bacillus subtilis [34] = test: Antibacterial activity against des gene-deficient Bacillus subtilis W168 mutant with alteration in membrane composition at 25 degC by liquid growth inhibition assay; assay type: functional; outline: as §3
# Bacillus subtilis [35] = test: Antibacterial activity against ugtP gene-deficient Bacillus subtilis CU1065 mutant by liquid growth inhibition assay; assay type: functional; outline: as §4
# Bacillus subtilis [36] = test: Antibacterial activity against liaIH and pspA gene-deficient Bacillus subtilis CU1065 mutant by liquid growth inhibition assay; assay type: functional; outline: as §4
# Bacillus subtilis [37] = test: Induction of bcrC gene expression in Bacillus subtilis W168 by microarray analysis; assay type: functional; outline: as §1
# Bacillus subtilis [38] = test: Decrease in fabHA gene expression in Bacillus subtilis W168 by microarray analysis; assay type: functional; outline: as §1
# Bacillus subtilis [39] = test: Induction of maf gene expression in Bacillus subtilis W168 by microarray analysis; assay type: functional; outline: as §1
# Bacillus subtilis [40] = test: Induction of yhdL gene expression in Bacillus subtilis W168 by microarray analysis; assay type: functional; outline: as §1
# Bacillus subtilis [41] = test: Antibacterial activity against liaIH, mprF and pspA gene-deficient Bacillus subtilis CU1065 mutant by liquid growth inhibition assay; assay type: functional; outline: as §4
# Bacillus subtilis [42] = test: Induction of ypbG gene expression in Bacillus subtilis W168 by microarray analysis; assay type: functional; outline: as §1
# Bacillus subtilis [43] = test: Induction of sigM gene expression in Bacillus subtilis W168 by microarray analysis; assay type: functional; outline: as §1
# Bacillus subtilis [44] = test: Antibacterial activity against sigMWX gene-deficient Bacillus subtilis CU1065 triple mutant by liquid growth inhibition assay; assay type: functional; outline: as §4
# Bacillus subtilis [45] = test: Antibacterial activity against sigXM gene-deficient Bacillus subtilis CU1065 double mutant by liquid growth inhibition assay; assay type: functional; outline: as §4
# Bacillus subtilis [46] = test: Induction of liaS gene expression in Bacillus subtilis W168 by microarray analysis; assay type: functional; outline: as §1
# Bacillus subtilis [47] = test: Antibacterial activity against sigM gene-deficient Bacillus subtilis CU1065 mutant by liquid growth inhibition assay; assay type: functional; outline: as §4
# Bacillus subtilis [48] = test: Decrease in yisY gene expression in Bacillus subtilis W168 by microarray analysis; assay type: functional; outline: as §1
# Bacillus subtilis [49] = test: Antibacterial activity against liar gene-deficient Bacillus subtilis W168 mutant by liquid growth inhibition assay; assay type: functional; outline: as §4
smiles,measurement,setting,value
CCCCCCCCCC(=O)N[C@@H](Cc1c[nH]c2ccccc12)C(=O)N[C@H](CC(N)=O)C(=O)N[C@@H](CC(=O)O)C(=O)N[C@@H]1C(=O)NCC(=O)N[C@@H](CCCN)C(=O)N[C@@H](CC(=O)O)C(=O)N[C@H](C)C(=O)N[C@@H](CC(=O)O)C(=O)NCC(=O)N[C@H](CO)C(=O)N[C@@H]([C@H](C)CC(=O)O)C(=O)N[C@@H](CC(=O)c2ccccc2N)C(=O)O[C@@H]1C,fold change (FC),Bacillus subtilis [1],2
same,fold change (FC),Bacillus subtilis [2],3.5
same,fold change (FC),Bacillus subtilis [3],0.5
same,MIC,Bacillus subtilis [4],0.7 µg/mL
same,MIC,Bacillus subtilis [5],0.3 µg/mL
same,MIC,Bacillus subtilis [6],0.5 µg/mL
same,fold change (FC),Bacillus subtilis [7],2.2
same,fold change (FC),Bacillus subtilis [8],7.8
same,MIC,Bacillus subtilis [9],0.4 µg/mL
same,MIC,Bacillus subtilis [10],1 µg/mL
same,MIC,Bacillus subtilis [11],0.5 µg/mL
same,fold change (FC),Bacillus subtilis [12],75
same,MIC,Bacillus subtilis [13],0.2 µg/mL
same,fold change (FC),Bacillus subtilis [14],26
same,MIC,Bacillus subtilis [15],0.8 µg/mL
same,fold change (FC),Bacillus subtilis [16],0.5
same,fold change (FC),Bacillus subtilis [17],5.3
same,fold change (FC),Bacillus subtilis [18],574
same,MIC,Bacillus subtilis [19],0.2 µg/mL
same,MIC,Bacillus subtilis [20],0.8 µg/mL
same,fold change (FC),Bacillus subtilis [21],10
same,fold change (FC),Bacillus subtilis [22],8.9
same,MIC,Bacillus subtilis [23],0.5 µg/mL
same,MIC,Bacillus subtilis [24],8 µg/mL
same,fold change (FC),Bacillus subtilis [25],2
same,MIC,Bacillus subtilis [26],0.7 µg/mL
same,MIC,Bacillus subtilis [27],1 µg/mL
same,fold change (FC),Bacillus subtilis [28],2.1
same,fold change (FC),Bacillus subtilis [29],7.9
same,MIC,Bacillus subtilis [30],0.9 µg/mL
same,fold change (FC),Bacillus subtilis [31],1294
same,fold change (FC),Bacillus subtilis [32],3.3
same,MIC,Bacillus subtilis [33],1.3 µg/mL
same,MIC,Bacillus subtilis [34],0.4 µg/mL
same,MIC,Bacillus subtilis [35],0.9 µg/mL
same,MIC,Bacillus subtilis [36],0.2 µg/mL
same,fold change (FC),Bacillus subtilis [37],3.1
same,fold change (FC),Bacillus subtilis [38],2.3
same,fold change (FC),Bacillus subtilis [39],2.5
same,fold change (FC),Bacillus subtilis [40],2.5
same,MIC,Bacillus subtilis [41],0.2 µg/mL
same,fold change (FC),Bacillus subtilis [42],3.6
same,fold change (FC),Bacillus subtilis [43],2.1
same,MIC,Bacillus subtilis [44],0.6 µg/mL
same,MIC,Bacillus subtilis [45],0.6 µg/mL
same,fold change (FC),Bacillus subtilis [46],126
same,MIC,Bacillus subtilis [47],0.8 µg/mL
same,fold change (FC),Bacillus subtilis [48],0.5
same,MIC,Bacillus subtilis [49],0.5 µg/mL
